Experiments:
Assay type in all cases: functional, MT2
[1] = test system: Human immunodeficiency virus 1; test: Antiviral activity against Human immunodeficiency virus 1 isolate 31 harboring Gag-capsid I138L, S173T, V215L, I223N, M228L, G248Q, N252H, T280V and E312D mutant gene and protease I13V, K14R/K, M36I, S37N, I64V, H69K and I72V mutant gene infected in human MT-2 cells by XTT-assay relative to wild-type
Outline: (§1)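 Patient Gag-protease (SfoI-XmaI) fragments were ligated into the pXXLAI backbone, with colonies pooled to keep quasispecies. Virus came from 293T transfection, harvested at 2 days. MT-2 infection at 37°C used an input giving XTT signal-to-noise of 2.5–4.0 (≈MOI 0.001). Cells at ≈17,000/well with drug dilutions, 5 days, 37°C; XTT 1 h, A450–650. EC50 from % cell death; fold change vs wild-type LAI.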

[2] = test system: Human immunodeficiency virus 1; test: Antiviral activity against Human immunodeficiency virus 1 isolate 36 harboring Gag-capsid I138L, A146P, S165N/S, E207D, V215L and E312D mutant gene and protease K14R/K, I15V, E35D, S37D, R57K/R and L63P mutant gene infected in human MT-2 cells by XTT-assay relative to wild-type; outline: as §1
[3] = test system: Human immunodeficiency virus 1; test: Antiviral activity against Human immunodeficiency virus 1 isolate 4 harboring Gag-capsid A146P, V159I, K162R, Q182S, T186I, V215L, I223G/V, N252G, P255A, E260D, E312D and G357S mutant gene and protease L10R, S37N, M46L, I62V, L63P, A71V, T74S, V82T, L90M and I93L mutant gene infected in human MT-2 cells by XTT-assay relative to wild-type; outline: as §1
[4] = test system: Human immunodeficiency virus 1; test: Antiviral activity against Human immunodeficiency virus 1 isolate 28 harboring Gag-capsid I138M mutant gene and protease L10I, I13V, L23I, L33F, S37N, M46I, I54V, K55R, R57K, Q58E, D60E, I62V, L63P, A71I, I72V, L76V, V77I, V82A, I84V, I85V, L89M, L90M and I93L mutant gene infected in human MT-2 cells by XTT-assay relative to wild-type; outline: as §1
[5] = test system: Human immunodeficiency virus 1; test: Antiviral activity against Human immunodeficiency virus 1 isolate 7 harboring Gag-capsid I138L, I147L, S173A, V215L, I223V, T242N, G248A, N252A, I126T, T280V and E312D mutant gene and protease K20R, M36I, R41K, M46I, L63Q, I64V, P79S, V82F and L90M mutant gene infected in human MT-2 cells by XTT-assay relative to wild-type; outline: as §1
[6] = test system: Human immunodeficiency virus 1; test: Antiviral activity against Human immunodeficiency virus 1 isolate 20 harboring Gag-capsid I138L, V215L, V218P, H219Q, M228I, E230D, G248T, T280A, E312D, A340G and G357S mutant gene and protease L10F, A22V, D30N, S37N, K45R, I54L, I62V, L63P, A71V, V77I, I84V, N88D and Q92K mutant gene infected in human MT-2 cells by XTT-assay relative to wild-type; outline: as §1
[7] = test system: Human immunodeficiency virus 1; test: Antiviral activity against Human immunodeficiency virus 1 isolate 34 harboring Gag-capsid I138L, I147L, V159I, V215L, T280V, A309C, S310T, E312D and G357S mutant gene and protease L10I, I13V, E35D, S37N, I62V, L63P and I64M mutant gene infected in human MT-2 cells by XTT-assay relative to wild-type; outline: as §1
[8] = test system: Human immunodeficiency virus 1; test: Antiviral activity against Human immunodeficiency virus 1 isolate 29 harboring Gag-capsid I138M, A146P, R286K, T303V and A326S mutant gene and protease L10F, I13V, V32I, M36L, S37N, L38W, P39Q, M46I, I47V, I50V, I62V, L63P, A71I, I72V and V82A mutant gene infected in human MT-2 cells by XTT-assay relative to wild-type; outline: as §1
[9] = test system: Human immunodeficiency virus 1; test: Antiviral activity against Human immunodeficiency virus 1 isolate 39 harboring Gag-capsid A146P, I147L, V215L, M228I, G248A, R286K, A326S, G357S and V362I mutant gene and protease K14R, E35D, M36I, S37N, R41K, K45R, D60E, I62V and I64V mutant gene infected in human MT-2 cells by XTT-assay relative to wild-type; outline: as §1
[10] = test system: Human immunodeficiency virus 1; test: Antiviral activity against Human immunodeficiency virus 1 isolate 24 harboring Gag-capsid I138L, V159I, V215L, I223A, T239S, N252S, T280V, R286K, S310T and V362I mutant gene and protease L10V, I13V, I15V, K20R, D30N, V32I, L33F, E35D, M36I, S37N, K43T, M46I, I47V, F53L, I54L, I62V, L63P, I66F, A71V, T74S, V82A, N88D, L89V, L90M and I93V mutant gene infected in human MT-2 cells by XTT-assay …
[11] = test system: Human immunodeficiency virus 1; test: Antiviral activity against Human immunodeficiency virus 1 isolate 38 harboring Gag-capsid I138L, I147L, V215L, H219Q/H, I223V, N252H, P292S, A336S/A and A340G mutant gene and protease E35D, S37A and L63P mutant gene infected in human MT-2 cells by XTT-assay relative to wild-type; outline: as §1
[12] = test system: Human immunodeficiency virus 1; test: Antiviral activity against Human immunodeficiency virus 1 isolate 32 harboring Gag-capsid, I138L, A146P, I147L, V159I, V215L, I223A, N252S/N, T280V and S310T and protease R41K/R, I62V, L63P, V77I and I93L mutant gene infected in human MT-2 cells by XTT-assay relative to wild-type; outline: as §1
[13] = test system: Human immunodeficiency virus 1; test: Antiviral activity against Human immunodeficiency virus 1 isolate 33 harboring Gag-capsid I138L, V215L, V218P, H219Q, I223V, M228I, G248T, N252S, N253T, I256M, E312D and A326S mutant gene and protease T12S/T, I13V/I, I15V, L19I, S37T, L63V/A/P/L and I72V/I mutant gene infected in human MT-2 cells by XTT-assay relative to wild-type; outline: as §1
[14] = test system: Human immunodeficiency virus 1; test: Antiviral activity against Human immunodeficiency virus 1 isolate 30 harboring Gag-capsid I138L, V215L, R286K and Q311A mutant gene and protease I13V, E35D, S37N and L63P mutant gene infected in human MT-2 cells by XTT-assay relative to wild-type; outline: as §1
[15] = test system: Human immunodeficiency virus 1; test: Antiviral activity against Human immunodeficiency virus 1 isolate 6 harboring Gag-capsid I138L and V215L mutant gene and protease L10I, S37N, M46L, G48V, R57K, L63P, I66F, A71V, V82T and I84V mutant gene infected in human MT-2 cells by XTT-assay relative to wild-type; outline: as §1
[16] = test system: Human immunodeficiency virus 1; test: Antiviral activity against Human immunodeficiency virus 1 isolate 27 harboring Gag-capsid I138L, S173T/S, V215L, L268M, R275K/R, T280V, S310T, E319D and G357S and protease L10I, I15V, L19V, V32I, L33F, M46I, I54V, K55R, R57K, L63P, C67F, H69Q, A71V, G73C/G, V82A, L90M and Q92K mutant gene and deletion at A341 in Gag- capsid infected in human MT-2 cells by XTT-assay relative to wild-type; outline: as §1
[17] = test system: Human immunodeficiency virus 1; test: Antiviral activity against Human immunodeficiency virus 1 isolate 8 harboring Gag-capsid V215T mutant gene and protease L10I, L24I, L33F, S37N, R41K, I54V, D60E, I62V, L63P, A71V, V77I, V82A and I84V mutant gene infected in human MT-2 cells by XTT-assay relative to wild-type; outline: as §1
[18] = test system: Human immunodeficiency virus 1; test: Antiviral activity against Human immunodeficiency virus 1 isolate 9 harboring Gag-capsid I138L, A146S, I147L, V215L, N252H, T280A, A340G and E345D mutant gene and protease L10I, I13V, K20M, L33V, M36I, S37N, I54V, R57K, I62V, L63P, I66L, A71V, G73S, P79A, I84V and L90M mutant gene infected in human MT-2 cells by XTT-assay relative to wild-type; outline: as §1
[19] = test system: Human immunodeficiency virus 1; test: Antiviral activity against Human immunodeficiency virus 1 isolate 1 harboring Gag-capsid I138L, V159I, E203D, V215L, I223V, T280V, E312D and V323I mutant gene and protease L10I, K20R, M36I, S37N, G48V, I54M, I62V, L63P, A71V, I72V, V82A, I84V, L90M and I93L/I mutant gene infected in human MT-2 cells by XTT-assay relative to wild-type; outline: as §1
[20] = test system: Human immunodeficiency virus 1; test: Antiviral activity against Human immunodeficiency virus 1 isolate 25 harboring Gag-capsid I138M, S173A, V215L, N252S, I256T, S310T/S, A340G and E345D mutant gene and protease L10F, V11I, I13V, K20I, V32I, L33F, E34Q, E35D, M36I, S37N, K43T, M46I, F53Y, I54L, Q61N, I62V, L63T, I64V, A71L, T74S, L76V, I84V, L90M and I93L mutant gene infected in human MT-2 cells by XTT-assay relative to wild-type; outline: as §1
[21] = test system: Human immunodeficiency virus 1; test: Antiviral activity against Human immunodeficiency virus 1 isolate 10 harboring Gag-capsid I138L, I147L, V159I, V215L, G248A, I256V, T280V, R286K and N315H mutant gene and protease L10I, K20R, E35D, M36I, S37N, R41K, K45R, F53L, I54V, L63P, I64V, A71T, V82A, L90M and I93L mutant gene infected in human MT-2 cells by XTT-assay relative to wild-type; outline: as §1

SMILES	fold change (FC) [1]	fold change (FC) [2]	fold change (FC) [3]	fold change (FC) [4]	fold change (FC) [5]	fold change (FC) [6]	fold change (FC) [7]	fold change (FC) [8]	fold change (FC) [9]	fold change (FC) [10]	fold change (FC) [11]	fold change (FC) [12]	fold change (FC) [13]	fold change (FC) [14]	fold change (FC) [15]	fold change (FC) [16]	fold change (FC) [17]	fold change (FC) [18]	fold change (FC) [19]	fold change (FC) [20]	further results
COC(=O)N[C@H](C(=O)N[C@@H](Cc1ccccc1)[C@@H](O)CN(Cc1ccc(-c2ccccn2)cc1)NC(=O)[C@@H](NC(=O)OC)C(C)(C)C)C(C)(C)C [ATAZANAVIR]	1.9	1.3	13.3	14.4	1	51.9	1.6	3.2	1.4	590	1.2	1.2	1.8	0.9	29.2	52.1	29	44.4	62.9	184	fold change (FC) [21]: 8.5
Cc1cccc(C)c1OCC(=O)N[C@@H](Cc1ccccc1)[C@@H](O)C[C@H](Cc1ccccc1)NC(=O)[C@H](C(C)C)N1CCCNC1=O [LOPINAVIR]	1.1	1.1	15.2	99.3	4.1	13.3	1.4	89.3	0.8	69	0.9	0.5	1.6	0.7	3.4	29.2	28.7	16.5	22.1	58.9	fold change (FC) [21]: 15.3

Reference: ChEMBL document CHEMBL1275586, “Phenotypic susceptibility to bevirimat in isolates from HIV-1-infected patients without prior exposure to bevirimat” (Antimicrob Agents Chemother, 2010)
